# Compound activity: PubChem, several laboratories
# MT1-MMP txn act: activates MT1-MMP transcription; HT1080 MT1-MMP promoter luciferase reporter, luminescence, overnight; stronger effect = higher value; activation factor at 10 µM; hit rate 0.16% among 86,000;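 active = activation factor of at least 2 for MT1-MMP transcription at 10 µM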
# RORA act: activators of human nuclear receptor RORA; hit rate 1.5% among 65,000; activation, % at 10 µM; AID 560; CHO-K1 Gal4-RORA LBD luciferase reporter, luminescence; percent increase over mock-subtracted basal signal; P35398;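 active = activation above the mean of all tested compounds plus 3 SD, cut at about 49% in these data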;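 note: 0% = DMSO-treated RORA cells and 100% = added signal equal to DMSO minus mock-transfected cells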
# Target sequence (P35398 whole entry, looked up, the tested form may be a part): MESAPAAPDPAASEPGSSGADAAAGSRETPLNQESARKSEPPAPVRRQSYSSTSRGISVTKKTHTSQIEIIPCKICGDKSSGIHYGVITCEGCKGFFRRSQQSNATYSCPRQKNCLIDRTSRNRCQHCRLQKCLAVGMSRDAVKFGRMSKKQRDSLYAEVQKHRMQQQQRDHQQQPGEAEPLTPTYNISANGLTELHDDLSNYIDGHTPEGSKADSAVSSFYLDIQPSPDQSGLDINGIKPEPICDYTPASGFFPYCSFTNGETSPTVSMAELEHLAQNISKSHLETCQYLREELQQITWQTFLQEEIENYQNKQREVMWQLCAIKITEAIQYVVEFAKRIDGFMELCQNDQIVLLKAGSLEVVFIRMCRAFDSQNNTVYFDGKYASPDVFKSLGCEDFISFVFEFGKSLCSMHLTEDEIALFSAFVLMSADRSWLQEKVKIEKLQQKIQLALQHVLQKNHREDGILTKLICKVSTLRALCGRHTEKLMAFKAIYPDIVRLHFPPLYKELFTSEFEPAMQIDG
# HEK293 NFkB inh: inhibitors of the PMA/ionomycin-induced NF-kB reporter in HEK293 cells; hit rate 0.21% among 62,000; AID 465; HEK-293 NF-kB luciferase reporter, luminescence; inhibition, % at 3 µM;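 active = inhibition above the mean of all tested compounds plus 3 SD, cut at about 40% in these data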;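 note: 0% = stimulated DMSO wells and 100% = 10 µM reference inhibitor 5653914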
#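 Material: HEK-293 cells with stable firefly luciferase reporter driven by four HIV NF-kB elements / Also added: PMA plus ionomycin mix as NF-kB-activating stimulus / Compound dosing: 3 µM once, 0.30% DMSO / Times: 1 h pretreatment, 16 h stimulation, 37 °C / Signal: luminescence / Evaluation: per-plate % inhibition versus controls / Benchmarks: DMSO and 10 µM reference inhibitor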
# Jurkat tox 60K: cytotoxic compounds reducing Jurkat cell viability | Jurkat E6.1 viability, ATP luminescence, 48 h | AID 463 | hit rate 1.2% among 56,000 | inhibition, % at 4 µM;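 active = inhibition above the mean inhibition of all tested compounds plus 3 SD, cut at about 28% in these data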
# SF1 activator: activators of human nuclear receptor SF-1. Q13285. CHO-K1 Gal4-SF-1 LBD luciferase reporter; % increase over DMSO SF-1-specific signal. activation, % at 10 µM. hit rate 1.9% among 65,000. AID 522;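 active = activation above the mean activation of all tested compounds plus 3 SD, cut at about 50% in these data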
#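 Compound – one dose, 10 µM compound, 1% DMSO · Test system – transient Gal4-SF-1 LBD reporter, CHO-K1 · Input – 4,000 cells in each well · Read-out basis – percent activation relative to DMSO median and mock-transfected background · Replicates – single measurement per compound · Technique – steady-glow luciferase luminescence, read after 15 min reagent incubation · Timing – 20 h compound treatment, 37 °C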
# Numbers without * were called inactive; / = no result given. Shown are actives, neighbours in structure and some others; about 2.8% of the full set was active somewhere.
SMILES,MT1-MMP txn act,RORA act,HEK293 NFkB inh,Jurkat tox 60K,SF1 activator
CCC(=O)Nc1cnc(NC(=O)c2cccc(F)c2)cc1C,1,36,-29,/,32
COc1cccc2cc(C(=O)Nc3cccc(C)n3)c(=O)oc12,0.6,58*,-21,4,73*
c1ccc(-c2noc(-c3ccccc3-c3ccccc3)n2)cc1,0.9,/,/,/,/
Nc1cc(C(=O)O)ccc1Nc1ccccc1,1.1,22,10,4,20
COc1cccc(NC(=O)CSc2nncn2N)c1,1.1,-15,7,-3,10
O=S(=O)(NCCSc1nnnn1-c1ccccc1)c1cccs1,1.3,22,5,0,54*
Cc1ccc2nc(NCc3ccccc3)[nH]c2c1,0.7,37,/,/,68*
CCC(C)c1ccc2oc(-c3ccc(NC(=O)c4ncn[nH]4)cc3)nc2c1 (centres undefined),1.2,-9,-15,2,8
c1ccn2c(SCc3ccc4c(c3)OCO4)nnc2c1,1.3,23,6,5,40
O=C(c1ccc2c(c1)OCO2)N(c1ccccc1)C1C=CS(=O)(=O)C1 (centres undefined),1.2,-4,8,-12,14
Cc1ccc(-c2nc(C#N)c(NCCc3ccccn3)o2)cc1,1.2,61*,-9,4,54*
COc1ccc2nc(NC(=O)c3cccc(OCc4c(C)noc4C)c3)sc2c1,0.6,86*,18,70*,36
Cc1cccc(-n2ncc3c(Nc4ccc(F)cc4)ncnc32)c1,1,64*,-21,2,74*
O=C(Nc1nc(-c2ccccc2)cs1)C1CCCN(S(=O)(=O)c2ccccc2)C1 (centres undefined),1.5,6,11,39*,1
Cc1nn(-c2ccccc2)c(Cl)c1C1C(C#N)=C(N)Oc2n[nH]c(C)c21 (centres undefined),1.1,-14,44*,-2,-6
Oc1ccc(Cl)cc1-c1cc(-c2ccccc2)n[nH]1,1.4,12,8,21,25
COC(=O)C1(Cc2ccccc2)C=C2C(=C(c3ccccc3)C(=O)C2C)CN1 (centres undefined),1,/,/,/,/
Cc1cccc(NC(=O)c2cnc3sccn3c2=O)c1,0.9,24,-27,0,-2
Cc1ccc2c(c1)nnn2C1CCN(S(=O)(=O)c2ccc(C(=O)N3C(C)CCCC3C)cc2)CC1 (centres undefined),1,-63,14,43*,-24
COc1ccccc1C1CC(c2cccs2)=Nc2ccccc2S1 (centres undefined),2.1*,/,/,/,/
COc1ccc(-c2cn3c(C)c(C(=O)N4CCc5ccccc5C4)sc3n2)cc1,1,26,14,-4,9
Cc1cc(C)n2nc(C(=O)Nc3nccs3)nc2n1,1.5,/,/,/,/
Cc1ccc(-c2nnn(CC(=O)NC3CC4CCC3C4)n2)cc1 (centres undefined),1.3,-10,4,4,-2
Cc1ccc(C2=NN3C(C2)c2ccccc2OC32C(=O)Nc3ccccc32)cc1 (centres undefined),2*,/,/,/,/
COc1cccc2cc(-c3cn4ccc(C)cc4n3)c(=O)oc12,1.1,/,/,/,/
SMILES,MT1-MMP txn act,RORA act,HEK293 NFkB inh,Jurkat tox 60K,SF1 activator
O=C(Nc1cnc2sccn2c1=O)c1ccccc1Cl,1.2,29,-15,/,52*
c1ccc2c(c1)CCN2CCN1CCc2ccccc21,1.2,15,6,3,24
O=C(CCSc1nnnn1-c1ccccc1)N1CCOCC1,1.3,2,-3,/,6
CC1(C)NC(=O)N(CCCOc2ccc(Br)cc2Cl)C1=O,1.4,19,0,1,65*
CN1C(=O)CC(N2CCC(c3nc4ccccc4s3)CC2)C1=O (centres undefined),1.2,-2,8,-5,-5
O=C1c2ccccc2C(=O)N1CCN1CCc2ccccc21,1.6,37,/,/,52*
COCCNc1oc(-c2ccc(Cl)cc2)nc1C#N,1.4,34,/,/,40
O=C(O)C1CC=CCC1C(=O)Nc1ccc(S(=O)(=O)N2CCCc3ccccc32)cc1 (centres undefined),1.3,3,-55,35*,12
CCCSc1nnc(NC(=O)Nc2ccccc2)s1,1.1,37,/,/,53*
CCC(=O)Nc1cccc(-c2nnc(SCC(=O)c3ccccc3)n2C)c1,1.4,61*,5,-1,44
CCOC(=O)c1sc2nc3c(cc2c1N)COC(C)(C)C3,1.1,39,-35,-6,53*
